Experimental data: ChEMBL document CHEMBL4513216, “Probing the Open Global Health Chemical Diversity Library for Multistage-Active Starting Points for Next-Generation Antimalarials” (ACS Infect Dis, 2020)

Test: Toxicity liver stage against HepG2, at 10uM
Format: cell-based
Design: test concentration 10 uM, cell line HepG2-A16-CD81EGFP
Settings: human, HepG2-A16-CD81EGFP cells; read-out: INHIBITION
How it was run: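 Uninfected HepG2-A16-CD81EGFP cells, 3 × 10^3 per well, 1536-well, plated on prespotted compound at 10 μM final, parasite-free screening media added to match infected plates; puromycin 10 μM positive, DMSO 0.5% negative; run in parallel with 48 h PbLuc assay at 37 °C, 5% CO2; viability by CellTiter-Glo luminescence, normalized to controls.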

O=c1ncn(-c2cccc(F)c2)c2ncccc12
cytotoxicity at 10 µM: 4.19%

O=C1NC[C@H]2CN(Cc3ccnc4ccccc34)CCN12
cytotoxicity at 10 µM: -3.66%

CC(C)(C)c1coc([C@@H]2COCCN2CC2CC2)n1
cytotoxicity at 10 µM: -10.1%

CN(C)CCNCC1CCOC(C)(C)C1 (configuration not stated)
cytotoxicity at 10 µM: -9.35%

CNC(=O)c1nc(COc2c(C)occc2=O)no1
cytotoxicity at 10 µM: 3.08%

CC(C)c1nc2oc(C(=O)N3CCOCC3)c(N)c2c2c1CCCC2
cytotoxicity at 10 µM: -3.71%

CCc1c(C)sc2c1c(N)nc(=O)n2CCCN(C)C
cytotoxicity at 10 µM: 2.06%

O=C(NCc1ccc(F)cc1)NCC(O)(c1cccs1)C1CC1 (configuration not stated)
cytotoxicity at 10 µM: -1.13%

COC(=O)c1ccc(S(=O)(=O)NCC(O)c2sccc2C)cc1 (configuration not stated)
cytotoxicity at 10 µM: 2.16%

Cn1ccc(CN2CCCC23CCNCC3)n1
cytotoxicity at 10 µM: 4.86%

CCS(=O)(=O)N1CCOC2(CCCN(c3ncc(F)cn3)C2)C1 (configuration not stated)
cytotoxicity at 10 µM: 5.86%

COC[C@]12COC[C@H]1CN(C(=O)C1CCSCC1)C2
cytotoxicity at 10 µM: 2.2%

COc1cc(N2CCn3cc(CNc4ccccn4)nc3C2)ncn1
cytotoxicity at 10 µM: 13.1%

Cc1csc(CN2CC[C@H]3C[C@@H](c4nc(C)no4)O[C@@H]3C2)n1
cytotoxicity at 10 µM: 3.8%

Cc1oncc1C(=O)N1CCCc2c(C#N)nn(C)c2C1
cytotoxicity at 10 µM: -134%

CC1CCN(C(=O)c2ccn(COc3ccc(F)cc3)n2)CC1
cytotoxicity at 10 µM: -9.38%

Cc1cc(-c2cnc(N(C)C)nc2C2CCCCN2C(=O)C2CC2)on1 (configuration not stated)
cytotoxicity at 10 µM: 0.095%

CC(C)N(C)CC(=O)Nc1nccn1Cc1ccccc1Cl
cytotoxicity at 10 µM: 0.0646%

CCn1ccnc1CN1CCCN(C(=O)c2ccc(C#N)cc2)CC1
cytotoxicity at 10 µM: -6.96%

CC(O)CCN(C)C(=O)Nc1ccc(Br)cc1 (configuration not stated)
cytotoxicity at 10 µM: -2.1%

Cc1ccccc1C(C)NC(=O)Cc1c(C)nc2cc(=O)[nH]n2c1C (configuration not stated)
cytotoxicity at 10 µM: 10.8%

NC(=O)CNC(c1ccccc1)c1ccc(OC(F)F)cc1 (configuration not stated)
cytotoxicity at 10 µM: 58.2%

CC(=O)NCCNC(=O)NCc1ccc(-n2ccc(C(F)(F)F)n2)cc1
cytotoxicity at 10 µM: -6%

COC(=O)c1ccc(NC(C)c2ccc3c(c2)NC(=O)CO3)nn1 (configuration not stated)
cytotoxicity at 10 µM: -4.75%

Cc1nnc(CN(C)CC(=O)N2CCCC(C(F)(F)F)C2)n1C (configuration not stated)
cytotoxicity at 10 µM: 4.49%

CC(Cc1c(F)cccc1F)NC(=O)CSCC(N)=O (configuration not stated)
cytotoxicity at 10 µM: -6.37%

O=C(c1ccc(-n2cncn2)cc1)N1CCN(c2cnccn2)CC1
cytotoxicity at 10 µM: 2.45%

O=C(NCc1ccccc1CO)Nc1ccc2c(c1)CCO2
cytotoxicity at 10 µM: 11.4%

CCN1CCN(C(C)CNC(=O)Nc2nnc(C(C)C)s2)CC1 (configuration not stated)
cytotoxicity at 10 µM: 1.06%

Cc1ccccc1-n1cnnc1SCCOCC1CCCO1 (configuration not stated)
cytotoxicity at 10 µM: -3.73%

NCC1(c2cccc(C(F)(F)F)c2)CCCC1
cytotoxicity at 10 µM: -5.7%

Cc1cnn(CC2CN(CCCS(C)(=O)=O)CCO2)c1 (configuration not stated)
cytotoxicity at 10 µM: -2.45%

CC(C)(C)c1nnc(CNc2c(F)cccc2-n2cccn2)o1
cytotoxicity at 10 µM: -8.25%

N#CCCCOc1cccnc1NC(=O)CCC1CCCC1
cytotoxicity at 10 µM: -2.08%

CCc1nc(CN(C)C(=O)NC(C)c2cccc(NC(C)=O)c2)cs1 (configuration not stated)
cytotoxicity at 10 µM: -4.85%

COc1ccc(Nc2cc(C)nc(C)n2)cc1N1CCCC1=O
cytotoxicity at 10 µM: -2.19%

COc1cccc(F)c1C(C)NC(=O)NCCc1ccc(C)nc1 (configuration not stated)
cytotoxicity at 10 µM: -2.13%

Cc1cc(C(=O)NC2(C#N)CCSCC2)n(C)n1
cytotoxicity at 10 µM: 22.1%

CCOCc1ccccc1CNc1ccc2nncn2n1
cytotoxicity at 10 µM: 0.84%

O=C(c1cccc2[nH]ccc12)N1CCC2(CCOC2)C1 (configuration not stated)
cytotoxicity at 10 µM: -151%

Cn1cc(S(=O)(=O)Nc2c(F)cccc2N2CCCC2)cn1
cytotoxicity at 10 µM: -4.24%

CCc1n[nH]c(C2CN(Cc3ncc(CC)o3)CCO2)n1 (configuration not stated)
cytotoxicity at 10 µM: -9.79%

CCn1cnnc1CNC(=O)C1CCCN(Cc2cccc(F)c2)C1 (configuration not stated)
cytotoxicity at 10 µM: 3.5%

Cc1c(Cl)ccc2ccc(NC(CO)CO)nc12
cytotoxicity at 10 µM: -7.78%

Cc1ccc(Cl)c2ccc(NC(CO)CO)nc12
cytotoxicity at 10 µM: -12.1%

COc1c(CNCCC(=O)Nc2cccc(C)n2)c(C(C)C)nn1C
cytotoxicity at 10 µM: -1.17%

COCCC1(CNC(=O)NCC2CCCN(C)C2)CCC1 (configuration not stated)
cytotoxicity at 10 µM: -1.11%

O=C(CNc1ccc(OC2CCOC2)cc1)NCc1ccco1 (configuration not stated)
cytotoxicity at 10 µM: 5.03%

CS(=O)(=O)N1CCC(Nc2ccc(C#N)c(C(F)(F)F)c2)CC1
cytotoxicity at 10 µM: 6.85%

CN(CCn1cccn1)S(=O)(=O)c1cccc(Cl)c1C#N
cytotoxicity at 10 µM: 3.45%

CCN(CC(=O)NC)C(=O)Cc1nc(-c2ccco2)oc1C
cytotoxicity at 10 µM: 22.8%

COc1ccc2[nH]nc(CN3CCC(C(C)N4CCCC4)CC3)c2c1 (configuration not stated)
cytotoxicity at 10 µM: -4.13%

Cc1nc(N2CCC(C(O)c3nccn3C)CC2)c2cccnc2n1 (configuration not stated)
cytotoxicity at 10 µM: 1.46%

O=C(NCCc1ccncc1)c1ccc(N2CCOCC2)cc1
cytotoxicity at 10 µM: -5.08%

CNc1ncccc1C(=O)N1CCN(Cc2ccc(C)cc2)C(=O)C1C (configuration not stated)
cytotoxicity at 10 µM: 5.67%

CN(C)C(=O)N1CCN(CCCc2ccccc2)[C@H]2CS(=O)(=O)C[C@H]21
cytotoxicity at 10 µM: -5.18%

CC[C@@]1(O)CCN(C(=O)c2ccsc2)C[C@H]1O
cytotoxicity at 10 µM: -9.35%

CCc1nc(C2CCCN2CC(=O)Nc2nnc(C)s2)no1 (configuration not stated)
cytotoxicity at 10 µM: -1.73%

COC(=O)c1cccn1C1CCN(C(=O)c2ccc(C)[nH]c2=O)CC1
cytotoxicity at 10 µM: -3.78%

CNC(=O)c1ccc(C(=O)N2CCCC(n3nc(C)cc3C)C2)cn1 (configuration not stated)
cytotoxicity at 10 µM: -5.61%

CCCc1n[nH]c(C2CN(C(=O)c3cccc4cn[nH]c34)CCO2)n1 (configuration not stated)
cytotoxicity at 10 µM: -4.81%

CCOc1cc(C(=O)N2CCCC(n3nc(C)nc3C)C2)ccn1 (configuration not stated)
cytotoxicity at 10 µM: -5.99%

Cc1ccc(C(=O)N(C)Cc2ccc3c(c2)OCCO3)c(=O)[nH]1
cytotoxicity at 10 µM: -9.24%

CN1CCCC1CNC(=O)CCOc1ccc(Cl)cc1 (configuration not stated)
cytotoxicity at 10 µM: -4.31%

Cc1ccc(NC2CCN(C(=O)c3cc4c(s3)CCC4)CC2)nn1
cytotoxicity at 10 µM: -3.48%

CCc1noc(C(C)N2CCN(S(=O)(=O)N3CCCC3)CC2)n1 (configuration not stated)
cytotoxicity at 10 µM: -0.252%

Cc1cnn(CC(C)NCc2ccc(OCc3cscn3)cc2)c1 (configuration not stated)
cytotoxicity at 10 µM: -9.35%

CCC(O)CN1CCN(C(=O)c2ccc(Cn3cccc3)cc2)CC1 (configuration not stated)
cytotoxicity at 10 µM: -6.54%

CCN(Cc1ccc2c(c1)OCO2)C(=O)NC(C)Cn1cccn1 (configuration not stated)
cytotoxicity at 10 µM: -2.5%

NC(=O)c1cc(NC(=O)NCCc2cc(F)cc(F)c2)ccc1F
cytotoxicity at 10 µM: -9.58%

Cn1cnnc1C1CCCN(C(=O)NCc2ccc3c(c2)OCO3)C1 (configuration not stated)
cytotoxicity at 10 µM: -1.9%

Cc1cc(CN(C)C(=O)C2CCS(=O)(=O)C2)no1 (configuration not stated)
cytotoxicity at 10 µM: 0.746%

O=C([C@H]1CC[C@@H]2[C@@H](CCN2Cc2ccc(F)cc2)O1)N1CCCO1
cytotoxicity at 10 µM: 3.74%

Cc1nc(-c2cc(C(=O)NCCN3CCOCC3)c3ccccn23)cs1
cytotoxicity at 10 µM: 3.59%

O=C(NCCc1ccncc1)[C@H]1CC[C@@H]2[C@@H](CCN2CC2CC2)O1
cytotoxicity at 10 µM: 0.545%

COC[C@@H]1CCC[C@]12CN(Cc1cccc(C)n1)CCO2
cytotoxicity at 10 µM: 5.53%

COc1ccccc1OCCNCc1c(C)nn(C)c1N(C)C
cytotoxicity at 10 µM: -2.9%

Fc1ccc(CN2CCC3(CCCN(c4nncs4)C3)C2)cc1 (configuration not stated)
cytotoxicity at 10 µM: -141%

COCC(=O)N1C[C@@H]2CCCO[C@@H]2[C@H](N(C)Cc2ccco2)C1
cytotoxicity at 10 µM: -0.704%

Cc1n[nH]cc1CNCC1(c2cccc(F)c2)CCOCC1
cytotoxicity at 10 µM: 6.48%

O=S(=O)(C1CC1)N1CCC2(CCN(Cc3nccs3)CC2)CC1
cytotoxicity at 10 µM: 7.67%

CN(C)C(=O)COC[C@H]1CC[C@@H]2[C@@H](CCN2Cc2ccco2)O1
cytotoxicity at 10 µM: -160%
